For experiment [1], the system named is SK-BR-3. Put plainly: Ratio of novobiocin IC50 to compound IC50 for human SKBR3 cells expressing HER2. The format is functional.
The next experiment deals with MCF7. The experiment in a line: Antiproliferative activity against human MCF7 cells expressing estrogen receptor after 72 hrs by MTS/PMS assay. Format: functional, cell-based. To be noted: MCF7, 72 h. A digest of the protocol:
(§1)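 Cells kept in Advanced DMEM/F12 (1:1) with non-essential amino acids, 2 mM L-glutamine, penicillin, streptomycin and 10% FBS at 37 °C, 5% CO2. Seeded at 2000/well, attached overnight. Compound added in DMSO across a concentration range (1% DMSO final) for 72 h. Viable cells read by MTS/PMS and normalized to 1% DMSO controls (100%). IC50 taken from separate triplicate experiments.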

The subject of experiment [2] is SK-BR-3. The experiment in a line: Antiproliferative activity against human SKBR3 cells expressing HER2 after 72 hrs by MTS/PMS assay. The format is functional, cell-based. To be noted: SK-BR-3, 72 h. A digest of the protocol:
as §1

The target of experiment [3] is T1, Heat shock protein HSP90 (Homo sapiens) (UniProt P07900+P08238). The experiment in a line: Inhibition of Hsp90 in human MCF7 cells assessed as Raf1 degradation after 24 hrs by Western blot analysis. Format: cell-based. A digest of the protocol: (§2)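 MCF-7 cells grown as for proliferation and treated with compound at various concentrations, GDA, or DMSO vehicle (1% DMSO final) for 24 h. Lysed in RIPA with 1 mM PMSF, 2 mM orthovanadate and protease inhibitors on ice for 1 h, then clarified at 14000g. Protein measured by BCA. 20 µg run reducing, transferred to nitrocellulose and probed with specific antibodies.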
For orientation: Immunoblotting shows a protein as a band on a membrane.

Experiment [4] has as its target T1, Heat shock protein HSP90 (Homo sapiens). The experiment in a line: Inhibition of Hsp90 in human MCF7 cells assessed as Raf1 degradation at IC50 concentration after 24 hrs by Western blot analysis. The format is cell-based.
For experiment [5] the target is unchanged. Put plainly: Inhibition of Hsp90 in human MCF7 cells assessed as Akt degradation after 24 hrs by Western blot analysis. The format is cell-based. A digest of the protocol: as §2
Experiment [6] shares this target. Put plainly: Inhibition of Hsp90 in human MCF7 cells assessed as Her2 degradation at IC50 concentration after 24 hrs by Western blot analysis. The format is cell-based.
A short description of experiment [7]: Antiproliferative activity against human androgen-independent PC3MM2 cells after 72 hrs by MTS/PMS assay. Format: functional, cell-based. Particulars: PC3MM2, 72 h. A digest of the protocol: as §1
Experiment [8] has as its target T1, Heat shock protein HSP90 (Homo sapiens). The experiment in a line: Inhibition of Hsp90 in human MCF7 cells assessed as Her2 degradation after 24 hrs by Western blot analysis. Format: cell-based. A digest of the protocol: as §2
For experiment [9] the target is unchanged. The experiment in a line: Inhibition of Hsp90 in human MCF7 cells assessed as Akt degradation at IC50 concentration after 24 hrs by Western blot analysis. Format: cell-based.
Experiment [10] is described as follows: Antiproliferative activity against human androgen-dependent LNCaP-LN3 cells after 72 hrs by MTS/PMS assay. Particulars: LNCaP-LN3, 72 h. Format: functional, cell-based. A digest of the protocol:
as §1

Experiment [11] can be described thus: Antiproliferative activity against human MDA1986 cells after 72 hrs by MTS/PMS assay. Format: functional, cell-based. Particulars: MDA1986, 72 h. A digest of the protocol: as §1
A further experiment relates to B16-F10. Put plainly: Antiproliferative activity against mouse B16F10 cells after 72 hrs by MTS/PMS assay. The format is functional, cell-based. To be noted: B16-F10, 72 h. A digest of the protocol:
as §1

For another experiment, the system named is SK-MEL-28. Put plainly: Antiproliferative activity against human SK-MEL-28 cells after 72 hrs by MTS/PMS assay. The format is functional, cell-based. Particulars: SK-MEL-28, 72 h. A digest of the protocol: as §1
The nature of experiment [12]: Antiproliferative activity against human JMAR cells after 72 hrs by MTS/PMS assay. Format: functional, cell-based. A digest of the protocol:
as §1

Structures are written as SMILES. Activity calls are given as the source filed them. No cut-off for these calls is given here.

Broadly, the IC50 is the midpoint of a concentration-inhibition curve. Higher therefore signals lower potency. For `COc1cccc(-c2cc(C(=O)Nc3cc4ccc(O[C@H]5OCC[C@@H](O)[C@H]5O)c(OC)c4oc3=O)ccc2OC)c1`, the “Ratio IC50” value in the experiment with SK-BR-3 [1] came to 500. The IC50 was determined as 10.8 µM with MCF7 and 11.1 µM with SK-BR-3 [2].
For `COc1cccc(-c2cc(C(=O)Nc3cc4cc(OC)c(O[C@@H]5OC[C@@H]6OC(=O)O[C@H]56)c(C)c4oc3=O)ccc2OC)c1`, the “Ratio IC50” value with SK-BR-3 [1] turned out to be 500.
Regarding `COc1cc2cc(NC(=O)c3ccc(OC(C)=O)c(CC=C(C)C)c3)c(=O)oc2c(C)c1OCCCN(C)C`, the inhibition entry in [3], in experiment [5] and in experiment [8] was “Dose-dependent effect” each time. Further, the inhibition result in experiment [4], in experiment [6] and in [9] was “Active” in each case. The IC50 in experiment [7] worked out at 1.46 µM; with MCF7, 0.7 µM; with SK-BR-3 [2] it was 0.36 µM.
With `COc1cc2cc(NC(=O)c3ccc(O)c(CC=C(C)C)c3)c(=O)oc2c(C)c1OC1CCN(C)CC1`, the inhibition result in [3], in [5] and in experiment [8] was “Dose-dependent effect” throughout. Further, the inhibition result in experiment [4], in [6] and in experiment [9] was “Active” each time. The IC50 in experiment [7] worked out at 2.26 µM; with MCF7, 0.54 µM; in the experiment with SK-BR-3 [2], 0.42 µM.
Regarding `COc1cccc(-c2cc(C(=O)Nc3cc4ccc(OC5C=CCN(C)C5)c(C)c4oc3=O)ccc2OC)c1` (centres undefined), the IC50 in [10] came to 1.22 µM; in [11], 7.7 µM; with B16-F10 it was 6.4 µM; in experiment [7], 1.73 µM; with SK-MEL-28, 10.8 µM; in the experiment on MCF7 it was 5.29 µM. For the same molecule, the results for the IC50 (in the experiment with SK-BR-3 [2]; in experiment [12]) were 2.92 µM and 11.4 µM, respectively.
Turning to `COc1cccc(-c2cc(C(=O)Nc3cc4cc(OC)c(OC5CNC[C@@H](O)[C@H]5O)c(C)c4oc3=O)ccc2OC)c1` (some centres undefined), the IC50 in experiment [10] was found to be 9.45 µM; in experiment [11], 13.8 µM; in the experiment on B16-F10, 5.04 µM; in [7], 6.84 µM; in the experiment on SK-MEL-28, 13.8 µM; in the experiment on MCF7, 3.34 µM. In addition, the IC50 in the experiment with SK-BR-3 [2] came out at 3.65 µM; in [12], 11.5 µM.
In the case of `COc1cccc(-c2cc(C(=O)Nc3cc4ccc(O[C@@H]5O[C@H](CO)C[C@@H](O)[C@H]5O)c(C)c4oc3=O)ccc2OC)c1`, the IC50 in experiment [10] came to 3.23 µM; in experiment [11], 5.7 µM; in the experiment on B16-F10 it was 9.6 µM; in experiment [7], 4.58 µM; with SK-MEL-28, 10.7 µM; in the experiment on MCF7, 11.1 µM. The figures for the IC50 (with SK-BR-3 [2]; in [12]) were 9.59 µM and 5.8 µM, respectively.
Turning to `CNCCOc1ccc2cc(NC(=O)c3ccc(OC)c(-c4cccc(OC)c4)c3)c(=O)oc2c1C`, the IC50 is > 100 µM in experiment [10]; 21.9 µM in experiment [11]; 37.4 µM with B16-F10; 14 µM in [7]; 25.6 µM in the experiment with SK-MEL-28; 9.8 µM in the experiment with MCF7. Moreover, the IC50 with SK-BR-3 [2] was 5.36 µM; in [12] it was 35.1 µM.

The record behind these values is ChEMBL document CHEMBL1795208 (J Med Chem, 2011).
